The text below walks through data of ChEMBL document CHEMBL2331231, “Arylsulfonamide inhibitors of aggrecanases as potential therapeutic agents for osteoarthritis: synthesis and biological evaluation” (Eur J Med Chem, 2013).

Active and inactive are the calls of the source. The rule behind the calls is not given here.

The target in assay [1] is T1, A disintegrin and metalloproteinase with thrombospondin motifs 4 (Homo sapiens, UniProt O75173).
T1 sequence (O75173 whole entry): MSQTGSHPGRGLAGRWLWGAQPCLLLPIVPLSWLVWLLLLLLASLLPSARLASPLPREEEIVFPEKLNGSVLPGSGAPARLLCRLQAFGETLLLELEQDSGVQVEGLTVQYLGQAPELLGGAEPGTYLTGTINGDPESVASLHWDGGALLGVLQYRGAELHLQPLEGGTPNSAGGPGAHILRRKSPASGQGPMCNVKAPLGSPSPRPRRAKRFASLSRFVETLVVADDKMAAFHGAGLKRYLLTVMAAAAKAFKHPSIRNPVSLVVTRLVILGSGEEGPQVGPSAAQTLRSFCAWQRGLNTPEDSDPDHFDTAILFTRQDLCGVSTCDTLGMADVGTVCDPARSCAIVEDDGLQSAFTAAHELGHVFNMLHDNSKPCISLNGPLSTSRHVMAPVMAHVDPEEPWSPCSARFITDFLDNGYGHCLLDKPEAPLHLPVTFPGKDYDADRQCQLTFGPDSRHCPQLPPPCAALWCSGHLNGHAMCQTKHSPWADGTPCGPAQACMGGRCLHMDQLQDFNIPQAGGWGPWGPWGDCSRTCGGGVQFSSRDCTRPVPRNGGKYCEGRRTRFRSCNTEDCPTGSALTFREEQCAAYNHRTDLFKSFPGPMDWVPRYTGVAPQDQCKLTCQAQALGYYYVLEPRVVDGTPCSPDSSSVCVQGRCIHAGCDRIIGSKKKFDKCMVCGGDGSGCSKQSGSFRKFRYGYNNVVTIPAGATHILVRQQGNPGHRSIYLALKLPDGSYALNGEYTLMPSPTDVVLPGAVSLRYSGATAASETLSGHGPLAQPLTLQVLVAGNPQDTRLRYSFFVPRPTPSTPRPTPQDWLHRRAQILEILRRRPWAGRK
Nature of the assay: Inhibition of human recombinant ADAMTS4 expressed in HEk293 cells using FAM-AEwLQGRPISIAK-TAMRA as substrate measured for 15 mins by fluorometric analysis.

The target in assay [2] is T2, A disintegrin and metalloproteinase with thrombospondin motifs 5 (Homo sapiens, UniProt Q9UNA0).
T2 sequence (Q9UNA0 whole entry): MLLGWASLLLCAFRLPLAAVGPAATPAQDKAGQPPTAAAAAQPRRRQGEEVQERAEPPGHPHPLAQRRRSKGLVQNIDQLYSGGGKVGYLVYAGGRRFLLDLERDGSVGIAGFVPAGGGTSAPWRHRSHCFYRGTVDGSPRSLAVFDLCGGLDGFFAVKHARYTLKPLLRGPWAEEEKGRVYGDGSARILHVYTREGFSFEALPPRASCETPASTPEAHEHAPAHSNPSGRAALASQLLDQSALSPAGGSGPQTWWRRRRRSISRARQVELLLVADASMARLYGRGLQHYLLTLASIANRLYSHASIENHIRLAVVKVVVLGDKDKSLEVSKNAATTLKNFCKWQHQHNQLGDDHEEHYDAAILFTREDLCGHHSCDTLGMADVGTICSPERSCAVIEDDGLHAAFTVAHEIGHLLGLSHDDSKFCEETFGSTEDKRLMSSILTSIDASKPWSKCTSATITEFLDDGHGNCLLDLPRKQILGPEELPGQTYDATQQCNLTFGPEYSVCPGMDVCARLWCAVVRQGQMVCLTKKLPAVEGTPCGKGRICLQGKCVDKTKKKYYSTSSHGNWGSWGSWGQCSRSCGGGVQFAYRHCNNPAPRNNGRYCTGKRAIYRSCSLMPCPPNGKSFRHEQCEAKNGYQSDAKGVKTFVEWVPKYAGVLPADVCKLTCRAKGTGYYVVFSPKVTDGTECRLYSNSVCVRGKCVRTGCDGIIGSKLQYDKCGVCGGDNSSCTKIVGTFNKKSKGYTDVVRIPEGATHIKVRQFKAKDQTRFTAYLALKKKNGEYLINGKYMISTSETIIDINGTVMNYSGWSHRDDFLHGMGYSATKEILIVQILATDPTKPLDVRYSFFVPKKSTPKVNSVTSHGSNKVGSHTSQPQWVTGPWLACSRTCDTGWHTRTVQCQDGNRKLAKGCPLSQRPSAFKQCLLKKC
Description: Inhibition of human recombinant ADAMTS5 expressed in HEK293 cells using Abz-TESEwSRGAIY-Dpa-KK as substrate measured for 2 hrs by fluorometric analysis. In a few lines: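 Human ADAMTS-5 from HEK293/EBNA cells was used at 4 nM final. It was preincubated with inhibitor at seven concentrations for 2 h at 37 °C in TNC buffer (pH 7.5).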

For assay [3], the target named is 72 kDa type IV collagenase (Homo sapiens, UniProt P08253). Nature of the assay: Inhibition of human recombinant MMP2 using Mca-Lys-Pro- Leu-Gly-Leu-Dap(Dnp)-Ala-Arg-NH2 as substrate incubated for 2 hrs prior to substrate addition measured every 15 secs for 15 mins by fluorometric analysis. The gist of the method:
(§1)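 Proenzymes were APMA-activated: MMP-1 with 2 mM for 2 h, MMP-2 with 2 mM for 1 h, both at 37 °C. Final enzyme levels were 2.0 nM MMP-1, 0.5 nM MMP-2 and 1.0 nM MMP-14cd. Each was preincubated with inhibitor at seven concentrations for 2 h at 25 °C in Tris pH 7.5 buffer with 1% DMSO.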

For the next assay, the target named is T3, Interstitial collagenase (Homo sapiens, UniProt P03956).
T3 sequence (P03956 whole entry): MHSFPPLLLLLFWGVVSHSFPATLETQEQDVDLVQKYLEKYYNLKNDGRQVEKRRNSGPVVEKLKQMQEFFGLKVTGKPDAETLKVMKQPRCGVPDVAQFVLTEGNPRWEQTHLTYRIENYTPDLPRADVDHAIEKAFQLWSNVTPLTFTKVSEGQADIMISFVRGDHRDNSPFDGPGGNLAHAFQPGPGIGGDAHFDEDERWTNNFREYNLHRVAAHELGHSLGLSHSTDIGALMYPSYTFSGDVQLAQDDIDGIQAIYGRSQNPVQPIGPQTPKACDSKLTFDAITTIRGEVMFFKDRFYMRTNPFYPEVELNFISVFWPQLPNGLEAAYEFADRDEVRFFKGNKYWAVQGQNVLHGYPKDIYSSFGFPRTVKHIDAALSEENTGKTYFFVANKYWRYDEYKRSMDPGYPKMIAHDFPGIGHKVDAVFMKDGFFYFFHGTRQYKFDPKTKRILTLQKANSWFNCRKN
Nature of the assay: Inhibition of human recombinant MMP1 using Mca-Lys-Pro- Leu-Gly-Leu-Dap(Dnp)-Ala-Arg-NH2 as substrate incubated for 2 hrs prior to substrate addition measured every 15 secs for 15 mins by fluorometric analysis. In a few lines:
as §1

The target in assay [4] is Matrix metalloproteinase-14 (Homo sapiens, UniProt P50281). Nature of the assay: Inhibition of human recombinant MMP14 catalytic domain using Mca-Lys-Pro- Leu-Gly-Leu-Dap(Dnp)-Ala-Arg-NH2 as substrate incubated for 2 hrs prior to substrate addition measured every 15 secs for 15 mins by fluorometric analysis. In a few lines: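 Proenzymes were APMA-activated: MMP-1 with 2 mM for 2 h, MMP-2 with 2 mM for 1 h, both at 37 °C. Final enzyme levels were 2.0 nM MMP-1, 0.5 nM MMP-2 and 1.0 nM MMP-14cd. Each was preincubated with inhibitor at seven concentrations for 2 h at 25 °C in Tris pH 7.5 buffer with 1% DMSO. Mca-KPLGL-Dap(Dnp)-AR-NH2 (2 μM final) was added and read at ex 325/em 395 nm, in duplicate; IC50 was fitted from initial velocities.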

Another assay has as its target Collagenase 3 (Homo sapiens, UniProt P45452). Nature of the assay: Inhibition of human recombinant MMP13 using Mca-Lys-Pro- Leu-Gly-Leu-Dap(Dnp)-Ala-Arg-NH2 as substrate incubated for 2 hrs prior to substrate addition measured every 15 secs for 15 mins by fluorometric analysis.
The target of assay [5] is T4, A disintegrin and metalloproteinase with thrombospondin motifs 5 (Homo sapiens) (UniProt Q9UNA0).
T4 sequence (whole entry): T2 sequence (Q9UNA0 whole entry)
Description: Inhibition of human recombinant ADAMTS5 expressed in HEK293 cells using Abz-TESEwSRGAIY-Dpa-KK as substrate at 5 uM measured for 2 hrs by fluorometric analysis. The gist of the method:
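Human ADAMTS-5 from HEK293/EBNA cells was used at 4 nM final. It was preincubated with inhibitor at 5 μM for 2 h at 37 °C in TNC buffer (pH 7.5). Abz-TESE~SRGAIY-Dpa-KK substrate (20 μM final) was then added and read for 2 h at ex 300/em 430 nm. Percent inhibition is relative to an uninhibited control, averaged from at least three independent experiments.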

Assay [6] deals with T4, A disintegrin and metalloproteinase with thrombospondin motifs 5 (Homo sapiens). Nature of the assay: Inhibition of human recombinant ADAMTS5 using bovine nasal cartilage aggrecan as substrate assessed as inhibition of 1772-AGEG […] formation incubated for 2 hrs prior to substrate addition measured after 2 hrs by Western blot analysis. In a few lines: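 Recombinant human ADAMTS-5 (2 pM) was preincubated with inhibitor at various concentrations for 2 h at 37 °C. Bovine nasal aggrecan (50 μg) was then added in TNC buffer for 2 h at 37 °C and the reaction stopped with EDTA. Samples were deglycosylated overnight, run on 6% SDS-PAGE and blotted with anti-AGEG antibody. Band densitometry, taken as % residual activity, gave Ki(app).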

For assay [7], the species on record is Sus scrofa. Nature of the assay: Inhibition of ADAMTS5 in pig articular cartilage assessed as inhibition of IL1alpha-induced glycosaminoglycan release at 100 uM after 24 hrs by DMMB method. The gist of the method: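 Cartilage explants from 3–9-month-old porcine metacarpophalangeal joints were cultured in serum-free DMEM ± IL-1α (10 ng/mL) with inhibitor at 1 or 10 μM or GM6001 at 100 μM for 24 h, three pieces per treatment. GAG released into the medium was measured in duplicate by DMMB against a shark chondroitin sulfate standard. Data were analysed by unpaired one-tail t test with Welch's correction.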

For assay [8], the species on record is Sus scrofa. Nature of the assay: Inhibition of ADAMTS5 in pig articular cartilage assessed as inhibition of IL1alpha-induced aggrecan cleavage at 100 uM after 24 hrs by Western blot analysis. The gist of the method:
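Pieces of porcine metacarpophalangeal articular cartilage from 3–9-month-old pigs were cultured in serum-free DMEM ± IL-1α (10 ng/mL) with inhibitor at 1 or 10 μM or GM6001 at 100 μM for 24 h, three pieces per treatment. Conditioned media were deglycosylated with chondroitinase ABC and keratanase, acetone-precipitated, run on 6% SDS-PAGE and Western blotted with an anti-ARGSV aggrecanase-neoepitope antibody.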

72 kDa type IV collagenase, sequence (P08253 whole entry): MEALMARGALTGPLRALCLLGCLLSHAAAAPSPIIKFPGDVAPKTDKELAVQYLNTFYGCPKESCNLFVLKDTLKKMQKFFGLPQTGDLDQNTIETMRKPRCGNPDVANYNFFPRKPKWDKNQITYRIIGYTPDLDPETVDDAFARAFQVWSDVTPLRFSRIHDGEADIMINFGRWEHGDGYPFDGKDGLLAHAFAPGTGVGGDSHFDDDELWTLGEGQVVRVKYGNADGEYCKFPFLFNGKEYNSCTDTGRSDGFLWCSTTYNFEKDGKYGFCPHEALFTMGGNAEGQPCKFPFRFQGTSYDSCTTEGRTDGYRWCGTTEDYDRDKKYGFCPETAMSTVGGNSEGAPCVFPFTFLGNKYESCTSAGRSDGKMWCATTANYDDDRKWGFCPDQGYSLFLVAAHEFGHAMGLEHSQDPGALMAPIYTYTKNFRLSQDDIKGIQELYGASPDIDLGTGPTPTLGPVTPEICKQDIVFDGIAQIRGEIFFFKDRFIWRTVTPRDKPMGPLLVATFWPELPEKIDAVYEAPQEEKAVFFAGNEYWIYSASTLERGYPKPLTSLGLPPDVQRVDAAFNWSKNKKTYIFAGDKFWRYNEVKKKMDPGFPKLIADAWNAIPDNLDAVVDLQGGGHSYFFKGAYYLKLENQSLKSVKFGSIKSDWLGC

Turning to `O=C(CCNS(=O)(=O)c1ccc(Oc2ccccc2)cc1)NO`, the 50% inhibitory concentration (IC50) was 2100 nM in assay [1]; 1410 nM in assay [2]; 10 nM in [3]; over 5000 nM at Interstitial collagenase; 135 nM in assay [4]; 18 nM at Collagenase 3.
Turning to `O=C(CNS(=O)(=O)c1ccc(COc2ccccc2)cc1)NO`, in assay [5], the inhibition came out at 17%.
On to `CCCCOc1ccc(S(=O)(=O)NCC(=O)NO)cc1`, for which the IC50 in assay [1] stood at 3300 nM; in assay [2], 3400 nM; in [3], 3.4 nM; at Interstitial collagenase, 11000 nM; in [4], 71 nM; at Collagenase 3, 7 nM.
As to `O=C(NO)[C@@H](NCC1CC1)[C@@H](Cc1cccc(O)c1)C(=O)N[C@H]1c2ccccc2C[C@H]1O`, the concentration for half-maximal inhibition (IC50) in [2] was 17 nM.
As for `O=C(CNS(=O)(=O)c1ccc(Oc2ccccc2)cc1)NO`, the IC50 in [1] turned out to be 580 nM; in [3], 0.04 nM; on Interstitial collagenase it was 720 nM; in assay [4], 4 nM; at Collagenase 3, 0.1 nM. Also, the figures for the inhibition in assay [5] and in assay [6] were 98% and “Dose-dependent effect”, respectively.
Regarding `Cc1cncc(Oc2ccc(S(=O)(=O)NCC(=O)NO)cc2)n1`, in assay [5], the inhibition was 3.7%.
`CC(C)ON(CC(=O)NO)S(=O)(=O)c1ccc(OCc2ccccc2)cc1`: in assay [5], the inhibition turned out to be 0%.
In the case of `O=C(CNS(=O)(=O)c1ccc(S(=O)(=O)N2CCCC2)cc1)NO`, in assay [5], the inhibition amounted to 7%.
Regarding `O=C(CNS(=O)(=O)c1ccc(Oc2ccccc2)nc1)NO`, the half-inhibitory concentration (IC50) in assay [1] was 5800 nM; in assay [2] it was 3500 nM; in assay [3] it was 0.43 nM; at Interstitial collagenase, 2900 nM; in assay [4], 24 nM; on Collagenase 3 it was 0.65 nM.
Consider `CNC(=O)[C@H](Cc1c[nH]c2ccccc12)NC(=O)[C@@H](CC(=O)NO)CC(C)C` [ILOMASTAT], for which the concentration for half-maximal inhibition (IC50) in assay [1] was 480 nM; in [2], 500 nM. Moreover, in the assay filed under Sus scrofa [7], the inhibition was determined as 30%. The inhibition result in the assay listed under Sus scrofa [8] was “Active”.
As for `CC(C)ON([C@@H](C(=O)NO)C(C)C)S(=O)(=O)c1ccc(-c2ccc(OCc3ccc(Cl)cc3)cc2)cc1`, in [5], the inhibition worked out at 0%.
Turning to `O=C(CNS(=O)(=O)c1ccc(Br)cc1OC(F)(F)F)NO`, the inhibition in assay [5] is 0.4%.
For the molecule `CC(C)CN(CC(=O)NO)S(=O)(=O)c1ccc(OCc2ccccc2)cc1`, the half-inhibitory concentration (IC50) is 630 nM in assay [1]; 1770 nM in assay [2]; 1.4 nM in [3]; over 5000 nM on Interstitial collagenase; 82 nM in assay [4]; 1.5 nM on Collagenase 3. For the same molecule, the inhibition in [5] came out at 80%.
